Gli-Sufu block: antagonists of Gli-Sufu signaling; Sufu-KO-LIGHT fibroblasts, Gli luciferase reporter luminescence; inhibition, % at 5 µM; 340,000 compounds, 0.74% hits;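 active = inhibition above about 55%, limit read from the data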
697 NFkB inh: lowers PMA/ionomycin-induced NF-kB signal in 697 B cells; 697 B-cell NF-kB luciferase reporter, 16 h; inhibition, % at 4 µM; 330,000 compounds, 0.33% hits; AID 435022; in the data active = inhibition above about 35%
NR2E3 ag-1: activates human NR2E3 receptor; AID 602229; CHO-S Gal4-NCOR/VP16-NR2E3 two-hybrid, luciferase; Q9Y5X4; inhibition of corepressor binding, % at 3.98 µM; 360,000 compounds, 0.35% hits;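 active = inhibition above the mean of all tested compounds plus 3 SD, cut at about 70% in these data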;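 note: higher means lower luciferase signal from less NR2E3 corepressor binding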
Target sequence (Q9Y5X4 whole entry, looked up, the tested form may be a part): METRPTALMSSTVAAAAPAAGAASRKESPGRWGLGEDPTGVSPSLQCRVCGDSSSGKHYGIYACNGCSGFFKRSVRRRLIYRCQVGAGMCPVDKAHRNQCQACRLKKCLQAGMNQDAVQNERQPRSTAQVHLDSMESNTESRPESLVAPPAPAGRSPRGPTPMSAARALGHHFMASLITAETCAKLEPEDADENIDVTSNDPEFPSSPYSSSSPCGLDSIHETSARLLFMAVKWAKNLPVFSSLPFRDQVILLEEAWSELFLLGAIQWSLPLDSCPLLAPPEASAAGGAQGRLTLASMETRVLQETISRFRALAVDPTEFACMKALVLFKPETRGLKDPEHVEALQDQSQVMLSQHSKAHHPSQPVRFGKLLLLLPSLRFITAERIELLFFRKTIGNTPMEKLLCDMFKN
NR2E3 ag-2: agonists of human nuclear receptor NR2E3; GST-NR2E3/biotin-RetCOR TR-FRET, 1536-well; inhibition of corepressor binding, % at 4.78 µM; 320,000 compounds, 0.12% hits; AID 2300;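 active = percent inhibition above the cutoff of mean plus 3 SD of all tested compounds, set per screening campaign, cut at about 20% in these data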
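Material – GST-tagged NR2E3 plus biotinylated RetCOR corepressor · Quantity – NR2E3 fusion 1.35 nM · Times – 5 h incubation at 4 °C · Medium – pH 7.5 Tris-based buffer · Technique – TR-FRET, Eu(K)-anti-GST donor, streptavidin-D2 acceptor, ex 340, em 617/671 nm · Benchmarks – high control biotin, low control 0.6% DMSO · Format – 1536-well plates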
GalR3 antagonist: blocks the human galanin receptor 3; AID 651719; inhibition, % at 3 µM; HEK293 GalR3-CNG cAMP membrane potential fluorescence; galR3 body fused to GalR1 C-terminus; O60755; 360,000 compounds, 0.44% hits;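 active = inhibition above the screen-wide average plus 3 SD, cut at about 13% in these data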;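 note: forskolin and galanin both at EC90 stimulate the cells; cAMP rise reported by CNG channel membrane potential dye signal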
Target sequence (O60755 1-299 limits assumed): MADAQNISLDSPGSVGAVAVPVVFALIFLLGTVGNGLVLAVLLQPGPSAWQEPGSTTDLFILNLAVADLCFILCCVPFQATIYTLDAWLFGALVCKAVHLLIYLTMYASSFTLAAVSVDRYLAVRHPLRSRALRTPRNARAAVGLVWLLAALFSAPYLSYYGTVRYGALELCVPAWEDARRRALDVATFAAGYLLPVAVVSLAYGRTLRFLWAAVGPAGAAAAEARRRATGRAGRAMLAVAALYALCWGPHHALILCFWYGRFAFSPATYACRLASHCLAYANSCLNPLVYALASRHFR
Jurkat NFkB inh: lowers PMA/ionomycin-induced NF-kB signal in Jurkat cells. inhibition, % at 4 µM. AID 435003. PMA/ionomycin-induced NF-kB luciferase reporter, luminescence. 330,000 compounds, 0.53% hits; in the data active = inhibition above about 50%
Gli antag conf: confirmation of Gli-SUFU pathway antagonists. shares compounds with Gli-Sufu block. Sufu-KO-LIGHT cells, Gli luciferase reporter, luminescence. inhibition, % at 5 µM. 2,500 compounds, 40% hits;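 active = mean inhibition at 5 µM reaching about 45%, limit read from the data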
SufuKO cytotox: cytotoxic in Gli-SUFU antagonist counter-screen; shares compounds with Gli-Sufu block; Sufu-KO-LIGHT cells cytotoxicity, ATP luminescence; AID 651994; cytotoxicity, % at 5 µM; 2,500 compounds, 32% hits;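 active = mean cytotoxicity at 5 µM above about 25%, limit read from the data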;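 note: cells exposed to compound overnight for roughly 16 to 18 hours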
Wnt3a counter: counter-screen for Gli-SUFU antagonists: Wnt3a reporter inhibition. shares compounds with Gli-Sufu block. Wnt-LIGHT cells, Wnt3a-driven luciferase reporter, luminescence. inhibition, % at 6.25 µM. 2,500 compounds, 20% hits. AID 651995;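 active = mean inhibition above about 25%, limit read from the data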
Each line names hits and unclear results; the compound was inactive in the other large screens (follow-up assays come after a bar, where shown). Compounds with a hit are over-represented: about 1.8% of the library has one in this group of screens.

O=C(Nc1cc(N2CCCCC2)ncn1)c1ccccc1	Gli-Sufu block 72 | Gli antag conf 77 | SufuKO cytotox inactive | Wnt3a counter inactive
CCOc1ccc(-c2[nH]ncc2-c2ccccc2)c(O)c1	Gli-Sufu block 55 | Gli antag conf inactive | SufuKO cytotox inactive | Wnt3a counter inactive
Cn1cnc([N+](=O)[O-])c1S(=O)(=O)Oc1ccc(Cl)cc1	none (no result: 697 NFkB inh, NR2E3 ag-2, Jurkat NFkB inh)
CSc1nc2ccc(S(=O)(=O)N3CCCCC3)cc2s1	none
COc1cc2c(cc1OC(C)=O)C(=O)CCCC2	none (no result: Gli-Sufu block, 697 NFkB inh, NR2E3 ag-2, Jurkat NFkB inh)
CCOC(=O)N(C)[C@H]1C[C@H]2c3[nH]c4c(-c5ccccc5)cccc4c3CCN2C(=O)[C@H]1[C@H](C)O	none (no result: Gli-Sufu block, 697 NFkB inh, NR2E3 ag-1, NR2E3 ag-2, Jurkat NFkB inh)
CC1(C)CC(=O)C2=C(C1)Nc1ccccc1NC2c1cccs1 (stereo not drawn)	Gli-Sufu block 58 | Gli antag conf inactive | SufuKO cytotox inactive | Wnt3a counter inactive
CCOC(=O)N1CCN(C(=O)CS(=O)(=O)Cc2nc(-c3ccccc3F)oc2C)CC1	Gli-Sufu block 57 | Gli antag conf inactive | SufuKO cytotox 28 | Wnt3a counter inactive
CC(C)C[C@@H](NC(=O)OC(C)(C)C)C(=O)N1O[C@]23C=C[C@]14C[C@@H](O)CC[C@]4(C)C2CC[C@]1(C)[C@@H]([C@H](C)/C=C/[C@H](C)C(C)C)CC[C@H]13 (stereo partly drawn)	none (no result: Gli-Sufu block, 697 NFkB inh, NR2E3 ag-1, NR2E3 ag-2, Jurkat NFkB inh)
CCN1CCS/C1=C\C=C\C1=[N+](CC)CCS1	Gli-Sufu block 81, GalR3 antagonist 15 (no result: 697 NFkB inh, NR2E3 ag-2, Jurkat NFkB inh) | Gli antag conf 87 | SufuKO cytotox 34 | Wnt3a counter 50
Cn1c(N2CCCC2)nc2c1c(=O)n(Cc1ccc(F)cc1)c(=O)n2C	none | Gli antag conf inactive | SufuKO cytotox inactive | Wnt3a counter inactive
O=C(CN1CCOc2ccccc21)N1CCN(c2cccc(Cl)c2)CC1	Gli-Sufu block 60.8 | Gli antag conf inactive | SufuKO cytotox inactive | Wnt3a counter inactive
C=CCOc1ccccc1CNc1cccc(F)c1	none
O=C(CC1NC(=S)NC1=O)c1ccc(Cl)cc1 (stereo not drawn)	none
CC(C)(C)c1nc(NCCO)c2nnn(Cc3ccccc3)c2n1	none
CCN(c1ccc(OC)cc1)S(=O)(=O)N1CCCC(C(=O)NCc2cccc(C)c2)C1 (stereo not drawn)	none (no result: GalR3 antagonist)
Cn1cc(S(=O)(=O)N2CCc3ccccc32)cc1C(=O)NC(C)(C)C	Gli-Sufu block 61 (no result: GalR3 antagonist) | Gli antag conf 58 | SufuKO cytotox 35 | Wnt3a counter inactive
CCCOc1nc2c(c(=O)n(C)c(=O)n2C)n1C	none
Cc1cc(S(=O)(=O)N2CCCC(C(=O)Nc3ccc(C(=O)O)cc3)C2)ccc1Cl (stereo not drawn)	Gli-Sufu block 55 | Gli antag conf inactive | SufuKO cytotox inactive | Wnt3a counter inactive
C#CC[N+](C)(C)CCCCCCCC	none
COc1ccc(C(=O)OCC(=O)N2CCN(C(=O)c3ccco3)CC2)cc1OC	none (no result: NR2E3 ag-2)
O=C(Nc1cc(Sc2ccccn2)cc([N+](=O)[O-])c1)c1ccc([N+](=O)[O-])cc1	none | Gli antag conf inactive | SufuKO cytotox 26 | Wnt3a counter inactive
Cn1ncc(Cl)c1C(=O)N1CCN(C23CC4CC(CC(C4)C2)C3)CC1	Gli-Sufu block 99 | Gli antag conf inactive | SufuKO cytotox inactive | Wnt3a counter inactive
COc1ccc(C2CC(c3ccccc3)=NN2S(=O)(=O)c2ccc(C)cc2)c(OC)c1 (stereo not drawn)	none | Gli antag conf inactive | SufuKO cytotox 37 | Wnt3a counter inactive
COc1cc(C2NC(=O)NC(C)=C2C(=O)OCc2ccc(C)cc2)cc(OC)c1OC (stereo not drawn)	none
COc1cc2c(cc1OC)C1C(C(=O)Nc3ccccc3N3CCN(C)CC3)c3ccccc3C(=O)N1CC2 (stereo not drawn)	none
COC(=O)/C=C1\Nc2ccc(Cl)cc2C(=O)NC1=O	none (no result: Gli-Sufu block, 697 NFkB inh, NR2E3 ag-1, NR2E3 ag-2, Jurkat NFkB inh)
COc1ccccc1CCN1CCCC(CN(C)Cc2ccc(OCCO)cc2)C1 (stereo not drawn)	none | Gli antag conf inactive | SufuKO cytotox inactive | Wnt3a counter inactive
CN(C)S(=O)(=O)c1ccc2oc(SCC(N)=O)nc2c1	Gli-Sufu block 67 | Gli antag conf inactive | SufuKO cytotox inactive | Wnt3a counter inactive
CCCCCC(=O)N1C[C@@H](n2cc(-c3ccc(F)cc3)nn2)[C@H](O)C[C@@H]1c1ccc(Cl)cc1	none (no result: Gli-Sufu block, 697 NFkB inh, NR2E3 ag-2, Jurkat NFkB inh)
Cc1ccc(N2CC(C)Cn3c2nc2c3c(=O)n(CC(=O)OCc3ccccc3)c(=O)n2C)cc1C (stereo not drawn)	Gli-Sufu block 57 | Gli antag conf inactive | SufuKO cytotox inactive | Wnt3a counter inactive
S=C(Nc1cccnc1)NC1CCCC1	Gli-Sufu block 59 | Gli antag conf inactive | SufuKO cytotox inactive | Wnt3a counter inactive
NC(=O)CSc1nnc(Cn2cnc3ccccc32)o1	none
COCCNc1nc2c(c(=O)n(C)c(=O)n2C)n1Cc1cccc(C)c1	Gli-Sufu block 61 | Gli antag conf 63 | SufuKO cytotox 25 | Wnt3a counter inactive
COc1ccc(C(=O)NNC(=O)COc2ccc(Cl)cc2)c(OC)c1	none
Cc1ccc(C(=O)N2CCN(c3ncc(C(F)(F)F)cc3Cl)CC2)s1	Gli-Sufu block 58 (no result: NR2E3 ag-2) | Gli antag conf inactive | SufuKO cytotox inactive | Wnt3a counter inactive
Cc1ccc(S(=O)(=O)C(CNC(=O)C(C)C)c2cccs2)cc1 (stereo not drawn)	none
C=CCOc1nc2c(c(=O)n(C)c(=O)n2C)n1Cc1ccc(Cl)cc1	Gli-Sufu block 72 | Gli antag conf 61 | SufuKO cytotox 27 | Wnt3a counter inactive
NS(=O)(=O)c1ccc(CCNc2ncnc3sccc23)cc1	Gli-Sufu block 60 | Gli antag conf 55 | SufuKO cytotox 31 | Wnt3a counter 28
COc1ccc(Br)cc1CN(C)C(=O)c1cnc(C)cn1	none
O=C(NCc1ccncc1)Nc1ccc2c(c1)OCO2	none
CC(=O)c1c(N2CCCC2)nc(=S)n(-c2ccccc2)c1C	none
CCC1Oc2ccc(C)cc2N(CC(=O)N2CCCC2)C1=O (stereo not drawn)	none
O=c1ccc(-c2ccc(S(=O)(=O)NCC3CCN(Cc4cccc(F)c4)CC3)s2)n[nH]1	Gli-Sufu block 59 | Gli antag conf inactive | SufuKO cytotox inactive | Wnt3a counter inactive
